EBI2 block – EBI2 receptor antagonists, beta-arrestin recruitment, primary screen, cell-based, luminescence, 7a,25-OHC stimulation, uHTS. G-protein coupled receptor 183 (Homo sapiens), P32249. 7a,25-OHC stimulated. inhibition, % at 5 µM. hit rate 0.81% among 360,000; in the data active = inhibition above about 38%;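 also: enzyme fragment complementation signal reports receptor beta-arrestin coupling in cells; 0% = agonist plus DMSO wells and 100% = wells without agonist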
APJ ag – agonists of human apelin receptor APJ, primary screen, CHO-K1 cells, PathHunter beta-arrestin, luminescence; 0% DMSO wells, 100% apelin; hit rate 0.11% among 330,000; AID 2520, 2010; activation, % at 20 µM; P35414;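 active = activation more than six SD over the plate average, tested at 20 µM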;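 also: 0% = DMSO alone and 100% = apelin-13 at 10 nM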
Target sequence (P35414 whole entry, looked up): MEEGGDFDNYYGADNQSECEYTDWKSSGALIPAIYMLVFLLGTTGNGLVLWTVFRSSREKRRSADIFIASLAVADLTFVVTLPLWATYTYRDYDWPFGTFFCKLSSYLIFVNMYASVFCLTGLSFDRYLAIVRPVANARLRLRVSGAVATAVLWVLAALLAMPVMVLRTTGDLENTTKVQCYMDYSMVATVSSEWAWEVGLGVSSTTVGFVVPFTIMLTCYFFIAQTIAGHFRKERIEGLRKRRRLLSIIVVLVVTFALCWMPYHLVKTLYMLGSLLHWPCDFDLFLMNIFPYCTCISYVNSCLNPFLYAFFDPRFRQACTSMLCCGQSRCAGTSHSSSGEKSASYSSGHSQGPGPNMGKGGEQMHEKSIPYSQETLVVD
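Material: engineered CHO-K1 APJ arrestin reporter cells; amount: 1000 CHO-K1 reporter cells seeded per well; incubation: compound stimulation 90 min at 25 °C, detection 60 min; signal: luminescent beta-gal fragment complementation, chemiluminescent substrate; read-out basis: APJ agonist activity; controls: DMSO-only wells as negative, 10 nM Apelin-13 as positive control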
APJ antagonist – antagonists of human apelin receptor APJ, primary screen, CHO-K1 cells, beta-arrestin complementation, luminescence | inhibition, % at 20 µM | hit rate 0.32% among 330,000 | P35414;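 active = inhibition above about 40% at 20 µM, limit read from the data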;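 also: cells challenged with 10 nM apelin-13 agonist together with compound; plate controls were apelin-13 plus DMSO wells for no effect and DMSO wells lacking apelin-13 for full effect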
m5-HT2A agonist – mouse Htr2a agonists via beta-arrestin recruitment, primary screen, cell-based, luminescence; AID 624169, 2012; CHO-K1 mHTR2A beta-arrestin complementation; percent of 30 µM serotonin response; hit rate 0.66% among 360,000; activation, % at 7.6 µM; 5-hydroxytryptamine receptor 2A (Mus musculus), P35363;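 active = activation above a run cutoff, the mean activation of all tested compounds plus 3 SD, cut at about 14% in these data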;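 also: 0% = plate median of compound wells and 100% = 30 µM serotonin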
CCR6 antagonist – CCR6 receptor antagonists, primary screen, cell-based, CHO-K1, luminescence, beta-arrestin, uHTS; CHO-K1 CCR6 PathHunter beta-arrestin, CCL20-stimulated; C-C chemokine receptor type 6 (Homo sapiens), P51684; inhibition, % at 20 µM; hit rate 0.49% among 340,000;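 active = compounds whose inhibition of the agonist-driven luminescence signal at 20 µM reaches about 50%, limit read from the data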;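 also: cells stimulated with CCL20 at 14 nM final; plate controls were DMSO with CCL20 for no effect and DMSO without agonist for full effect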
CXCR6 block – CXCR6 receptor inhibitors, primary screen, cell-based, beta-arrestin, luminescence, CHO-K1 PathHunter, 1536-well | C-X-C chemokine receptor type 6 (Homo sapiens), O00574 | inhibition, % at 20 µM | hit rate 0.36% among 360,000 | AID 602244, 2012; in the data active = inhibition above about 34%, passing the limit was not always enough;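 also: antagonist mode with CXCL16 agonist at 10 nM final; 0% = 10 nM CXCL16 with DMSO and 100% = unstimulated wells without agonist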
OPRM1 ag – OPRM1 agonists via beta-arrestin recruitment, confirmation, counter-screen for mouse HTR2A agonist project, cell-based, luminescence, single concentration. shares compounds with m5-HT2A agonist. U2OS OPRM1 beta-arrestin PathHunter; DMSO 0%, DAMGO 9.3 µM 100%. activation, % at 9.3 µM. hit rate 5.3% among 2,300;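 active = mean activation above the mean of DMSO-only wells plus 3 SD, cut at about 0.5% in these data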
m5-HT2A ag conf – mouse HTR2A agonists, beta-arrestin recruitment, confirmation, cell-based, luminescence, CHO-K1 PathHunter, triplicate; shares compounds with m5-HT2A agonist; activation, % at 7.6 µM; DMSO 0%, 30 µM serotonin 100%; hit rate 19% among 2,300;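 active = mean activation across triplicates above the hit threshold derived in the original primary screen, cut at about 15% in these data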
Starred values were filed as active, the others as inactive; x = no result given. An excerpt weighted towards active compounds, which were near 2.1% of everything screened.

SMILES | EBI2 block | APJ ag | APJ antagonist | m5-HT2A agonist | CCR6 antagonist | CXCR6 block | OPRM1 ag | m5-HT2A ag conf
CCOc1cccc(-c2c(C(=O)N/N=C/c3ccsc3)nnn2-c2nonc2N)c1 | -0.2 | -2.2 | 5.3 | 1.8 | -4.3 | -3.7 | x | x
COc1ccc(NC(=O)N2CCCC(C(=O)Nc3cccc(C)c3C)C2)cc1 (configuration not stated) | 19.5 | -0.7 | -8.4 | 16.2* | 8.9 | -4.4 | -0.2 | -4.2
N#Cc1ccc(CN2CCN(C(=O)CNS(=O)(=O)c3ccc4c(c3)OCCCO4)CC2)cc1 | -2.2 | -2.3 | 3.1 | 15.2* | 9.8 | -0.4 | -0.5 | -2.8
O=C(CN1CCN(S(=O)(=O)c2ccccc2)CC1)Nc1ccc(N2CCOCC2)cc1 | -5.1 | 1.0 | 9.0 | 0.6 | -4.6 | -10.3 | x | x
COc1cc(C)nc(NS(=O)(=O)c2ccccc2Cl)n1 | -7.5 | -2.6 | 10.7 | 30.7* | 10.8 | -5.8 | -0.5 | -1.5
O=C(CCN1C(=O)c2cccc3cccc(c23)C1=O)NCc1ccco1 | -5.6 | -1.5 | 14.7 | 15.5* | 5.0 | 2.5 | -0.5 | -1.6
Cn1c2c(c3ccccc31)CCN1CCC[C@]21c1ccccc1 | 5.0 | -2.7 | -5.2 | -8.8 | -2.6 | 7.8 | x | x
CCCCN1C(=O)CC2CCOC21C (configuration not stated) | -12.9 | x | x | 21.4* | x | -0.4 | -0.5 | -3.5
O=C1C=C(c2ccc(-c3ccccc3)c(F)c2)C[C@@H](c2ccc3c(c2)OCO3)C1 | 6.2 | -4.1 | 6.7 | 4.6 | 5.2 | -3.1 | x | x
C=CCSc1nsc(NC(=O)Nc2ccc(F)cc2)n1 | 1.8 | 9.3 | 7.5 | 16.7* | -3.4 | -30.1 | 0.8* | 29.3*
O=C1C2C3C=CC(CC3)C2C(=O)N1/N=C/c1ccc(O)cc1 (configuration not stated) | -6.4 | -5.1 | -0.6 | 5.8 | -0.5 | -0.9 | x | x
CCOC(=O)[C@H]1[C@H]2COc3ccc(C)cc3[C@@H]2N2C(=O)CN(Cc3ccc(C)cc3)C(=O)[C@@]12C | 7.8 | -2.8 | 12.2 | 3.2 | -3.8 | 6.6 | x | x
CC(=O)NC(Cc1ccccc1)C(=O)NC1CCN(C(=O)c2cnccn2)CC1 (configuration not stated) | 0.2 | -2.1 | -13.3 | 19.4* | 1.7 | 1.0 | -0.4 | -2.1
CCCC(c1nnnn1Cc1ccc(F)cc1)N1CCN(C2CCCCC2)CC1 (configuration not stated) | 7.4 | -2.8 | 3.8 | -3.1 | 5.9 | -1.8 | x | x
Oc1c(N=Nc2ccccc2)sc2ccccc12 | 13.9 | -5.1 | 34.3 | -4.5 | 33.8 | 19.4 | x | x
Cc1ccc(S(=O)(=O)c2cnc(-c3ccccc3)nc2N2CCN(C)CC2)cc1 | 9.9 | -3.8 | -23.8 | 51.5* | 17.9 | 10.8 | -0.5 | 17.0*
CCOC(=O)c1nn(-c2ccccc2)c2nc(-c3ccc(OC)cc3)c(C#N)c(=O)n12 | 10.1 | -3.7 | -8.4 | 19.4* | 14.5 | 11.1 | 0.6* | 8.3
CCN(CC)S(=O)(=O)c1ccc2c(c1)nc(SCn1nnc3ccccc3c1=O)n2CC | 5.9 | -2.8 | -5.0 | -6.1 | -9.1 | -3.9 | x | x
O=C(Nc1ccncc1)c1cc(-c2cccc(Br)c2)nc2ccccc12 | -34.4 | 27.5 | 0.0 | 14.8* | -16.6 | -6.7 | 3.7* | 10.2
CCOC(=O)[C@H]1[C@H]2COc3ccc(C)cc3[C@@H]2N2C(=O)CN(Cc3ccco3)C(=O)[C@@]12C | -14.2 | -2.2 | 1.2 | 15.2* | 0.4 | 2.6 | -0.6 | -1.2

Source: PubChem (several laboratories)
